4 compounds from ChEMBL document CHEMBL1147102, “rpoN gene of Pseudomonas aeruginosa alters its susceptibility to quinolones and carbapenems” (2007) can be followed below.

Holding throughout (assay type): functional
Assay [1] relates to Pseudomonas aeruginosa. As to the kind of experiment: Antimicrobial activity against Pseudomonas aeruginosa PAO1 with rpoN mutation after 24 hrs. Particulars: PAO1, 24 h. In outline:
(§1)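 Broth microdilution in LB broth, inoculum 1 × 10⁶ cells/ml. MIC read after 24 h at 37°C as the lowest concentration giving complete growth inhibition by unaided eye. For MBC, 10 μl from each well without visible growth was plated on LB agar and incubated 24 h at 37°C.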

For assay [2], the system named is Pseudomonas aeruginosa. As to the kind of experiment: Antimicrobial activity against wild type Pseudomonas aeruginosa PAO1 after 24 hrs. Particulars: PAO1, 24 h. In a few lines:
as §1

The test system of assay [3] is Pseudomonas aeruginosa. As to the kind of experiment: Antimicrobial activity against Pseudomonas aeruginosa PAO1 with pvdS mutation after 24 hrs. Particulars: PAO1, 24 h. In outline: as §1
In assay [4] the test system is Pseudomonas aeruginosa. Briefly: Increase in vqsR gene expression in Pseudomonas aeruginosa PAO1 with rpoN mutation at 8 ug/ml relative to wild type. In outline:
(§2)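 Overnight LB cultures were washed and resuspended in fresh LB with ofloxacin 8 μg/ml. Sampling was at 0, 1, 3 and 5 h, with RNA stabilized immediately. DNase-treated total RNA (~650 ng) was reverse transcribed. qRT-PCR was quantified against external plasmid standard curves and normalized to the rpsL reference gene. Triplicate reactions.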

Assay [5] has as its system Pseudomonas aeruginosa. As to the kind of experiment: Increase in pvdS gene expression in Pseudomonas aeruginosa PAO1 with rpoN mutation at 8 ug/ml after 3 hrs relative to wild type. In a few lines:
as §2

The test system of assay [6] is Pseudomonas aeruginosa. As to the kind of experiment: Increase in GFP tagged vqsR protein expression in Pseudomonas aeruginosa PAO1 with rpoN mutation at 8 ug/ml by flow cytometry relative to wild type. In outline:
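Strains carried a plasmid GFP reporter driven by the vqsR promoter. Cells were grown in LB broth with carbenicillin 400 μg/ml. Stationary-phase (overnight) cultures were washed, resuspended in fresh LB and given ofloxacin 8 μg/ml. Samples were taken over 0–5 h, washed and resuspended in PBS. Mean fluorescence intensity came from 20,000 events, corrected for background (PAO1 without gfp). Three experiments.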
(Flow cytometry measures light scatter and fluorescence of single cells or particles in a stream.)

In brackets after ≈: the same amount, converted by molar mass.

In the case of `C[C@@H](O)[C@H]1C(=O)N2C(C(=O)[O-])=C(SC3Cn4cnc[n+]4C3)[C@H](C)[C@H]12` (some centres not stated) [BIAPENEM], the MBC (as a rule, the smallest concentration meeting the test's criterion for killing) was determined as 16 µg/mL (≈ 45.7 µM) in the assay on Pseudomonas aeruginosa [1], 2 µg/mL (≈ 5.71 µM) with Pseudomonas aeruginosa [2] and 1 µg/mL (≈ 2.85 µM) against Pseudomonas aeruginosa [3]. Moreover, the MIC in the assay with Pseudomonas aeruginosa [1], with Pseudomonas aeruginosa [2] and in the assay on Pseudomonas aeruginosa [3] was 0.5 µg/mL (≈ 1.43 µM) throughout.
With `O=C(O)c1cn(C2CC2)c2cc(N3CCNCC3)c(F)cc2c1=O` [CIPROFLOXACIN], the figures for the MBC in the assay with Pseudomonas aeruginosa [1], with Pseudomonas aeruginosa [2] and against Pseudomonas aeruginosa [3] were 2 µg/mL (≈ 6.04 µM), 0.5 µg/mL (≈ 1.51 µM) and 0.25 µg/mL (≈ 0.754 µM), respectively. The MIC – broadly, the lowest concentration found to suppress growth – amounted to 0.25 µg/mL (≈ 0.754 µM) with Pseudomonas aeruginosa [1], 0.125 µg/mL (≈ 0.377 µM) in the assay on Pseudomonas aeruginosa [2] and 0.125 µg/mL (≈ 0.377 µM) with Pseudomonas aeruginosa [3].
Turning to `C[C@@H](O)[C@H]1C(=O)N2C(C(=O)O)=C(SCCNC=N)C[C@H]12` [IMIPENEM ANHYDROUS], the MBC against Pseudomonas aeruginosa [1] is 16 µg/mL (≈ 53.4 µM); with Pseudomonas aeruginosa [2], 1 µg/mL (≈ 3.34 µM); in the assay with Pseudomonas aeruginosa [3], 4 µg/mL (≈ 13.4 µM). In addition, the MIC against Pseudomonas aeruginosa [1], in the assay on Pseudomonas aeruginosa [2] and in the assay with Pseudomonas aeruginosa [3] was 1 µg/mL (≈ 3.34 µM) each time.
As to `CC1COc2c(N3CCN(C)CC3)c(F)cc3c(=O)c(C(=O)O)cn1c23` (configuration not stated) [OFLOXACIN], the Fold change was 2.5 in the assay on Pseudomonas aeruginosa [4], 30 with Pseudomonas aeruginosa [5] and 8 in the assay on Pseudomonas aeruginosa [6]. Further, the MBC was 2 µg/mL (≈ 5.53 µM) against Pseudomonas aeruginosa [1], 1 µg/mL (≈ 2.77 µM) against Pseudomonas aeruginosa [2] and 2 µg/mL (≈ 5.53 µM) against Pseudomonas aeruginosa [3]. In addition, the MIC against Pseudomonas aeruginosa [1], with Pseudomonas aeruginosa [2] and against Pseudomonas aeruginosa [3] was 1 µg/mL (≈ 2.77 µM) in each case.
